Measured values taken from ChEMBL document CHEMBL3994606, “Ring-opened tetrahydro-γ-carbolines display cytotoxicity and selectivity with histone deacetylase isoforms” (Eur J Med Chem, 2017).
pIC50: −log10 of the molar value. The source made the active and inactive calls. No cut-off for these calls is given here.

What was measured:
Homo sapiens [1] = organism: Homo sapiens; test: Selectivity ratio of IC50 for full length human recombinant C-terminal FLAG-His-tagged HDAC1 to IC50 for full length human recombinant N-terminal GST-tagged HDAC6
Histone deacetylase 1 = Histone deacetylase 1 (Homo sapiens, UniProt Q13547); test: Inhibition of full length human recombinant C-terminal FLAG-His-tagged HDAC1 expressed in Sf21 cells using RHKK(Ac) as substrate after 60 mins by fluorimetric method
Homo sapiens [2] = organism: Homo sapiens; test: Selectivity ratio of IC50 for full length human recombinant C-terminal GST-tagged HDAC2 to IC50 for full length human recombinant N-terminal GST-tagged HDAC6
Histone deacetylase 2 = Histone deacetylase 2 (Homo sapiens, UniProt Q92769); test: Inhibition of full length human recombinant C-terminal GST-tagged HDAC2 expressed in insect cells using RHKK(Ac) as substrate after 60 mins by fluorimetric method
HCT-116 [3] = test: Antiproliferative activity against human HCT116 cells after 48 hrs by SRB assay; assay type: functional; details: HCT-116, 48 h
Summary of the method: (§1)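 Cells seeded at 3-5 x 10³ cells/well. A T0 plate was fixed with 10% TCA at drug addition, and the rest were incubated 48 h with compound or DMSO, then TCA-fixed and stained with 0.4% SRB in 1% AcOH. Dye was extracted with 10 mM trizma base and read at 515 nm.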

PC-3 = test: Antiproliferative activity against human PC3 cells after 48 hrs by SRB assay; assay type: functional; details: PC-3, 48 h; summary of the method: as §1
A549 = test: Antiproliferative activity against human A549 cells after 48 hrs by SRB assay; assay type: functional; details: A549, 48 h; summary of the method: as §1
[4] = molecular target: T1, Protein deacetylase HDAC6 (Homo sapiens, UniProt Q9UBN7); test: Inhibition of full length human recombinant N-terminal GST-tagged HDAC6 expressed in Sf9 cells using RHKK(Ac) as substrate after 90 mins by fluorimetric method
T1 sequence (Q9UBN7 whole entry): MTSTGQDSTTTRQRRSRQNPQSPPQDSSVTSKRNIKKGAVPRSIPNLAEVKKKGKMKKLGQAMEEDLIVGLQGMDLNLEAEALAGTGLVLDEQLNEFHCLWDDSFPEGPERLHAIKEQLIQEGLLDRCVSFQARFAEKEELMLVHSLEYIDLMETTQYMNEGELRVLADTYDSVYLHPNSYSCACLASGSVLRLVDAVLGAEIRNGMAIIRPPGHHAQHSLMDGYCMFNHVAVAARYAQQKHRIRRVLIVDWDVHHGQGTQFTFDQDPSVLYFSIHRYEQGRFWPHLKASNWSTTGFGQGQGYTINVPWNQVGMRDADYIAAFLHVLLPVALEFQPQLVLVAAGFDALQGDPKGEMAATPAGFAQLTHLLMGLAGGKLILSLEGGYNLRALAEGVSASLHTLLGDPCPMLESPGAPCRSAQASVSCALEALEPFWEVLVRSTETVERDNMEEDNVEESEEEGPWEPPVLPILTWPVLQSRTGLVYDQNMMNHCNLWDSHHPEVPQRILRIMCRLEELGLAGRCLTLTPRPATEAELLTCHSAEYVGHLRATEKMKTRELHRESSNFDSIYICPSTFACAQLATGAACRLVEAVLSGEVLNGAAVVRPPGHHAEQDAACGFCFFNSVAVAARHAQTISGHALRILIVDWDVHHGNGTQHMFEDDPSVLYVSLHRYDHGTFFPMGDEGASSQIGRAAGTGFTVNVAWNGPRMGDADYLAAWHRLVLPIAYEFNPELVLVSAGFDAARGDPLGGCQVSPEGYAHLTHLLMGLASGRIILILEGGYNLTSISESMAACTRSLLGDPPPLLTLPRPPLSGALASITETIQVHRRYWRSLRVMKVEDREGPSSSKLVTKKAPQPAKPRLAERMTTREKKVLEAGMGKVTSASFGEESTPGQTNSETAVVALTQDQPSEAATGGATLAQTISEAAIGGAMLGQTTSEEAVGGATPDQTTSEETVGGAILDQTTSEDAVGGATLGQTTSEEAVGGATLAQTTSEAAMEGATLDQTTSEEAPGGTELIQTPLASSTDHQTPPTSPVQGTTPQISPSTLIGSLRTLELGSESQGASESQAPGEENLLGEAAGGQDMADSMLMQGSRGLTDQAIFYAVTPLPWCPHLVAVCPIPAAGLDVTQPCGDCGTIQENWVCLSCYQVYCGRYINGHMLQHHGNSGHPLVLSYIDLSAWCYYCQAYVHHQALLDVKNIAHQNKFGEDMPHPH

HCT-116 [5] = test: Cell cycle arrest in human HCT116 cells assessed as accumulation at sub-G1 phase after 48 hrs by propidium iodide staining-based flow cytometric method; assay type: functional
Summary of the method: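 HCT116 cells treated 48 h, then fixed overnight in 75% EtOH at -20 °C and washed in cold PBS. They were incubated 30 min at room temperature in 0.1 M phosphate-citric acid buffer (pH 7.8) and stained with propidium iodide buffer containing 0.1% Triton X-100 and RNase A. The sub-G1 fraction was measured by flow cytometry.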

HCT-116 [6] = test: Induction of apoptosis in human HCT116 cells assessed as increase in cleaved PARP levels at 1.25 to 2.5 uM after 48 hrs Western blot method; assay type: functional, cell-based
HCT-116 [7] = test: Induction of apoptosis in human HCT116 cells assessed as increase in cleaved caspase 3 levels at 1.25 to 2.5 uM after 48 hrs Western blot method; assay type: functional, cell-based
HCT-116 [8] = test: Anticlonogenic activity against human HCT116 cells after 24 hrs by crystal violet staining-based assay; assay type: functional, cell-based
Summary of the method: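 Cells exposed to a range of concentrations or DMSO vehicle for 24 h, washed, trypsinized and replated at 500 cells/well; after 14 days colonies were fixed and stained with 0.5% crystal violet in 70% EtOH. Colonies of more than 50 cells were counted, and survival fraction was taken relative to DMSO control.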

[9] = molecular target: T2, Protein deacetylase HDAC6 (Homo sapiens) (UniProt Q9UBN7); test: Inhibition of HDAC6 in human HCT116 cells assessed as upregulation of acetylated tubulin levels at 2.5 uM after 6 hrs by Western blot method; assay type: cell-based
T2 sequence (whole entry): T1 sequence (Q9UBN7 whole entry)
Summary of the method: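 HCT116 cells treated 6 h with compound, then lysates probed by western blot for acetyl-tubulin, with ECL detection.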

Homo sapiens [10] = organism: Homo sapiens; test: Inhibition of class 1 HDAC in human HCT116 cells assessed as upregulation of acetylated histone H3 levels at 2.5 uM after 6 hrs by Western blot method; assay type: cell-based

Chain of Histone deacetylase 1 (Q13547 whole entry): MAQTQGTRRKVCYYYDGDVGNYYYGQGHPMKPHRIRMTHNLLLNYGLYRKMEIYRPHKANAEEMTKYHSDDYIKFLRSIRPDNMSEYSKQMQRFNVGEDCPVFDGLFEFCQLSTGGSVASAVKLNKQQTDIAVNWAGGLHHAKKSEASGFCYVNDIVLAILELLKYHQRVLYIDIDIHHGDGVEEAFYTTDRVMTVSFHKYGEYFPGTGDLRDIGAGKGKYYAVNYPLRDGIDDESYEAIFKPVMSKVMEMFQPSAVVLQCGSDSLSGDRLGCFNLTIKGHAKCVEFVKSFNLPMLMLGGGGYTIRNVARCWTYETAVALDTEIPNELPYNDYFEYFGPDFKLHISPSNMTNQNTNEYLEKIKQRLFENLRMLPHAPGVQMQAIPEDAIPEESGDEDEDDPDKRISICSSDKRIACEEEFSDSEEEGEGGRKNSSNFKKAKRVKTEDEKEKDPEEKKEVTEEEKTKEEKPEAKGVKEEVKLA
Chain of Histone deacetylase 2 (Q92769 whole entry): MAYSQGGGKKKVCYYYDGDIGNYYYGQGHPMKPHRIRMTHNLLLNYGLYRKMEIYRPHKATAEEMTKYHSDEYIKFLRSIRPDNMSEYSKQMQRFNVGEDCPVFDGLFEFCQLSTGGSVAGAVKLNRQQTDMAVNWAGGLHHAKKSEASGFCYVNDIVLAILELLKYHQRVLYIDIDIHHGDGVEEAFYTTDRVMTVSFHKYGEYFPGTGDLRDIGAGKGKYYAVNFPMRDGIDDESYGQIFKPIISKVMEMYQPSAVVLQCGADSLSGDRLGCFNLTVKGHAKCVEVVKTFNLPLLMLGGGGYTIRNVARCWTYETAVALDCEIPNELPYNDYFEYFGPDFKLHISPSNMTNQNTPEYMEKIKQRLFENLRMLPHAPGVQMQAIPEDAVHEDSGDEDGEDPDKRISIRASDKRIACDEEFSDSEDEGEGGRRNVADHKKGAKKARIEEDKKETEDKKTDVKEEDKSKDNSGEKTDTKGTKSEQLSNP

SMILES	Ratio IC50 (Homo sapiens [1])	pIC50 (Histone deacetylase 1)	Ratio IC50 (Homo sapiens [2])	pIC50 (Histone deacetylase 2)	GI50 (HCT-116 [3])	GI50 (PC-3)	GI50 (A549)	pIC50 [4]	Activity (HCT-116 [5])	Activity (HCT-116 [6])	Activity (HCT-116 [7])	Activity (HCT-116 [8])	Acetylated tubulin upregulation (qualitative) [9]	Acetylated histone H3 upregulation (qualitative) (Homo sapiens [10])
CN(C)Cc1cn(Cc2ccc(/C=C/C(=O)NO)cc2)c2ccccc12	52	5.65	25	5.95	1390 nM	2550 nM	3000 nM	7.37	–	–	–	–	–	–
CN(C)Cc1cn(S(=O)(=O)c2ccc(/C=C/C(=O)NO)cc2)c2ccccc12	115	5.71	58	6.01	520 nM	790 nM	1620 nM	7.78	Dose-dependent effect	Active	Active	Dose-dependent effect	Active	inactive
CN(C)Cc1cn(S(=O)(=O)c2cccc(/C=C/C(=O)NO)c2)c2ccccc12	16	5.82	18	5.79	540 nM	1030 nM	1870 nM	7.05	Dose-dependent effect	Active	Active	Dose-dependent effect	Active	inactive
Cc1c(CN(C)C)c2ccccc2n1Cc1ccc(C(=O)NO)cc1	1580	5.01	> 1620	< 5.00	> 5000 nM	> 5000 nM	> 5000 nM	8.21	–	–	–	–	–	–
Cc1c(CN(C)C)c2ccccc2n1S(=O)(=O)c1cccc(/C=C/C(=O)NO)c1	21	5.73	15	5.87	500 nM	1690 nM	1920 nM	7.07	Dose-dependent effect	Active	Active	Dose-dependent effect	Active	inactive
CN(C)C(=O)c1cn(Cc2ccc(/C=C/C(=O)NO)cc2)c2ccccc12	73	6.20	122	5.98	750 nM	1890 nM	3330 nM	8.07	Dose-dependent effect	Active	Active	Dose-dependent effect	Active	inactive
CN(C)C(=O)c1cn(S(=O)(=O)c2cccc(/C=C/C(=O)NO)c2)c2ccccc12	34	5.16	> 49	< 5.00	2490 nM	> 5000 nM	> 5000 nM	6.70	–	–	–	–	–	–
CN(C)Cc1cn(Cc2ccc(C(=O)NO)cc2)c2ccccc12	328	5.15	562	4.91	> 5000 nM	3930 nM	> 5000 nM	7.66	–	–	–	–	–	–
CN1CCc2c(c3ccccc3n2S(=O)(=O)c2cccc(/C=C/C(=O)NO)c2)C1	14	5.57	16	5.50	640 nM	1840 nM	2450 nM	6.72	–	–	–	–	–	–
Cc1c(CN(C)C)c2ccccc2n1Cc1ccc(/C=C/C(=O)NO)cc1	22	5.67	24	5.62	1260 nM	2080 nM	3690 nM	7.02	–	–	–	–	–	–
CN(C)C(=O)c1cn(S(=O)(=O)c2ccc(/C=C/C(=O)NO)cc2)c2ccccc12	186	5.70	135	5.84	2140 nM	3100 nM	> 5000 nM	7.97	–	–	–	–	–	–
CN(C)C(=O)c1cn(Cc2ccc(C(=O)NO)cc2)c2ccccc12	714	5.24	> 1250	< 5.00	> 5000 nM	> 5000 nM	> 5000 nM	8.10	–	–	–	–	–	–
CN1CCc2c(c3ccccc3n2Cc2ccc(/C=C/C(=O)NO)cc2)C1	38	5.80	39	5.78	730 nM	1690 nM	2680 nM	7.38	–	–	–	–	–	–
